Compounds with a hit are over-represented: about 4.5% of the library has one in this group of screens.
RGS4 inh = RGS4 inhibitors, primary screen, cell-based, HEK293 M3R inducible RGS4, calcium flux; Fluo-4 calcium flux; active compounds read high; triggered by carbachol at its EC20; Regulator of G-protein signaling 4 (Homo sapiens), P49798; 310,000 tested, 0.45% active; B-score at 10 µM;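 active means B-score, a plate-corrected calcium signal, over three deviations above library mean, with baseline fluorescence within five deviations of library mean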;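 further: RGS4 expression induced by doxycycline in cells with stable M3 receptor; B-score is computed from the integrated fluorescence ratio over baseline after carbachol; higher B-score means a larger calcium signal and so more RGS4 inhibition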
Target sequence (P49798 whole entry, looked up): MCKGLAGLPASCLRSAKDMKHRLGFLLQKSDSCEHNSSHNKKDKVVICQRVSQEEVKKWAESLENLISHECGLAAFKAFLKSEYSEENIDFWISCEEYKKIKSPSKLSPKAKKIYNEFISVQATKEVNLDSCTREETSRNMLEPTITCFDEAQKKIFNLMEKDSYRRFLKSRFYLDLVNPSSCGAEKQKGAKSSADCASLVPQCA
RGS4 act = RGS4 potentiators or activators, primary screen, cell-based, HEK293 M3R inducible RGS4, calcium flux; B-score at 10 µM; 310,000 tested, 0.92% active; carbachol calcium flux Fluo4; active compounds read low;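 active means B-score of the integrated calcium signal more than 4 SD below the library mean, with starting fluorescence not abnormally high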;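 further: negative B-score means reduced calcium response which marks RGS4 activation or potentiation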
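System – HEK293 FlpIn-TREx cells, stable M3R, doxycycline-inducible RGS4 · Reagent – ECmax carbachol challenge · Times – compound preincubation 20 min at room temperature before agonist · Technique – Fluo4 fluorescence kinetic imaging of calcium · Measure – B score of integrated Fluo4 ratio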
MrgX1 antag = antagonists of human MrgX1 receptor, primary screen, HEK293 cells, Fluo-4 calcium flux | Mas-related G-protein coupled receptor member X1 (Homo sapiens), Q96LB2 | BAM8-22 antagonism; active compounds read low | B-score at 10 µM | 310,000 tested, 1.3% active;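 active means calcium-response B-score plate-corrected more than 3 library SD below zero, starting fluorescence within 5 deviations, no agonist response on first addition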;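 further: peak minus trough fluorescence over baseline after final BAM8-22 challenge near maximal dose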
Target sequence (Q96LB2 whole entry, looked up): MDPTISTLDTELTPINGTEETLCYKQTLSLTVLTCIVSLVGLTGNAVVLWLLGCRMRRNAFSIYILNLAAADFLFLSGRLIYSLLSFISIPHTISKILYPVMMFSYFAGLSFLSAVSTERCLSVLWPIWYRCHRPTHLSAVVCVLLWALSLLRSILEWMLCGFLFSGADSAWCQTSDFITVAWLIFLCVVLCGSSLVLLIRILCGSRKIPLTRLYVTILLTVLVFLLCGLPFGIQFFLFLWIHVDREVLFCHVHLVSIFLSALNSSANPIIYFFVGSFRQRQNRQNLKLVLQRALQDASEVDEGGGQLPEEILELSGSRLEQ
MrgX1 ag = agonists of human MrgX1 receptor, primary screen, HEK293 cells, Fluo-4 calcium flux | Mas-related G-protein coupled receptor member X1 (Homo sapiens), Q96LB2 | Fluo-4 calcium fluorescence, agonist mode; active compounds read high | B-score at 10 µM | 310,000 tested, 0.44% active | AID 588627, 2011;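 active means calcium response B-score plate-corrected fluorescence ratio at least 3 library SD, with starting fluorescence B-score inside 5 SD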
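Assay system: MrgX1-expressing HEK293 cells / Amount: fifteen thousand cells per well / Doses: test compound in the initial addition of three / Timing: cells plated overnight, dye loaded 0.5 h 37 °C, 0.5 h room temperature / Technique: kinetic calcium dye fluorescence, Fluo-4 NW / Control set: positive and negative controls per plate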
PHOSPHO1 inh = PubChem AID 1565. Phosphoethanolamine/phosphocholine phosphatase (Homo sapiens), Q8TCT1. recombinant PHOSPHO1, absorbance phosphatase assay. inhibition, % at 13.3 µM. 290,000 tested, 1.1% active; in the data active means inhibition above about 60%
MrgX1 PAM = positive allosteric modulators of MrgX1, primary screen, HEK293 cells, Fluo-4 calcium flux; FDSS; active compounds read high; B-score at 10 µM; 310,000 tested, 0.63% active; AID 588675, 2011;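 active means plate-corrected calcium response at least 3 library SD above typical, normal starting fluorescence, not activating the receptor alone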;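 further: compound read alongside a low EC10 to EC30 dose of BAM8-22 agonist; peak minus trough fluorescence over baseline measured at the second addition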
MrgX1 antag conf = MrgX1 receptor antagonists, duplicate retest, confirmation, HEK293 cells, Fluo-4 calcium flux; remaining BAM8-22 calcium response % of control (active compounds read low), % at 10 µM; shares compounds with MrgX1 antag; 2,300 tested, 19% active; BAM8-22 calcium flux; active compounds read low;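 active means remaining agonist calcium response no higher than 100% minus 3 SD of agonist-only control wells, with starting fluorescence near control levels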;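 further: agonist BAM8-22 given at a near maximal EC90 to ECmax level; peak minus minimum fluorescence divided by baseline after agonist addition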
HEK293 Ca flux = nonspecific calcium signal in parental HEK293, confirmation, counter-screen for MrgX1 antagonist project, parental HEK293 cells, Fluo-4 calcium flux; shares compounds with MrgX1 antag; Fluo-4 calcium fluorescence, FDSS; fluorescence ratio F(max-min)/F0 at 10 µM; 4,000 tested, 2% active; AID 624111, 2012;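 active means duplicate-averaged calcium fluorescence ratio at least three times the standard deviation of buffer wells, a nonspecific response in parental cells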
HEK293 Ca counter = calcium response in parental HEK293 cells, primary screen, counter-screen for MrgX1 allosteric activator project, cell-based, Fluo-4 calcium flux, duplicate. shares compounds with MrgX1 antag. Fluo-4 fluorescence ratio; active compounds read high. fluorescence ratio F(max-min)/F0 at 10 µM. 4,000 tested, 0.4% active. AID 624114, 2012;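 active means calcium fluorescence ratio, averaged over duplicates, at least 3 SD of the buffer-well ratio, meaning a nonspecific response in receptor-free cells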;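 further: untransfected parental HEK293 lacking MrgX1 used as counterscreen for MrgX1 allosteric activators; fluorescence change taken during the second addition on a kinetic imager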
HEK293 Ca cntr2 = calcium response in parental HEK293 cells, primary screen, counter-screen for MrgX1 agonist project, cell-based, Fluo-4 calcium flux, duplicate, agonist mode; 4,000 tested, 8.7% active; Fluo-4 calcium fluorescence (FDSS); active compounds read high; fluorescence ratio F(max-min)/F0 at 10 µM; shares compounds with MrgX1 antag;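 active means calcium fluorescence ratio at least three times the spread of buffer wells, meaning a non-specific response in parental cells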
Active calls of the source: *; i = inactive; . = no result shown.

SMILES	RGS4 inh	RGS4 act	MrgX1 antag	MrgX1 ag	PHOSPHO1 inh	MrgX1 PAM	MrgX1 antag conf	HEK293 Ca flux	HEK293 Ca counter	HEK293 Ca cntr2
COC(c1ccccc1)c1nnc(CCC(=O)N2CCN(C3CCCC3)CC2)o1 (stereo not drawn)	i	i	-6.32*	i	21.8	i	i	i	i	i
CS(=O)(=O)c1ccc(C(=O)OCC(=O)N2CCCc3ccccc32)cc1	i	i	-7.27*	i	.	i	84.5%*	i	i	i
CC1Cc2ccccc2N1S(=O)(=O)c1cccc(C(=O)Nc2cccnc2)c1 (stereo not drawn)	i	i	-4.6*	i	23.6	i	i	i	i	i
COc1cc(/C=C2\SC(=S)N(NC(=O)c3ccc(O)c(OC)c3)C2=O)ccc1O	i	i	i	i	28.6	i	.	.	.	.
COc1ccc(NC(=S)NC(=O)c2ccccc2Cl)cc1	i	i	i	i	-12.4	i	.	.	.	.
O=C(N/N=C/c1ccc(OC(=O)c2ccccc2)cc1)c1cccnc1	i	i	i	i	41.6	i	.	.	.	.
CCOCc1cnc(C)nc1NCC(=O)c1c(C)[nH]c2ccc(OC)cc12	i	i	-8.76*	i	63.7*	i	i	i	i	i
CCCCc1cc(=O)oc2cc(C)cc(OC(C)C(=O)NC(Cc3c[nH]c4ccc(O)cc34)C(=O)O)c12 (stereo not drawn)	i	i	i	i	-2.5	i	.	.	.	.
COc1ccc(N2CCN(C(=O)c3cc(-c4cccs4)nc4ccccc34)CC2)cc1	i	i	i	i	20.5	i	.	.	.	.
O=C(NCC(c1ccco1)N1CCc2ccccc2C1)C(=O)Nc1ccc(F)cc1F (stereo not drawn)	i	i	-5.81*	i	.	i	i	i	i	i
COc1cc(C(=O)Oc2ccccc2)ccc1OCc1c(C)noc1C	i	i	-5.96*	i	-11.4	i	i	i	i	i
O=C(Nc1ccncc1)c1ccc2ncsc2c1	i	i	i	i	.	i	.	.	.	.
CC(=O)Nc1cccc(NC(=O)Nc2cccc(Cl)c2C)c1	i	i	-5.53*	i	41.1	i	i	i	i	i
CCOC(=O)CCc1c(C)nc2cc(-c3ccc(Cl)cc3)[nH]n2c1=O	i	i	-5.99*	i	38.9	i	i	i	i	i
O=C(Nc1cc(C(F)(F)F)ccc1N1CCOCC1)c1ccco1	i	i	-4.54*	i	-17.0	i	i	i	i	i
COc1ccccc1N1CCN(C(=O)C(F)F)CC1	i	i	-6.82*	i	-1.0	i	i	i	i	i
CC(C)S(=O)(=O)c1ccc(C(=O)Nc2ccc(F)cc2F)cn1	i	i	-5.85*	i	25.6	i	i	i	i	i
O=C(Nc1ccc2nn(-c3ccccc3)nc2c1)c1cccnc1	i	i	-5.72*	i	10.7	i	84.3%*	i	i	i
Cc1ccc(C)c2[nH]c(=O)c(CN(Cc3cccs3)C(=S)NCc3ccco3)cc12	i	i	i	i	-15.4	i	.	.	.	.
CCOC(=O)N1CCN(C(=O)CCCn2c(=O)[nH]c3ccccc3c2=O)CC1	i	i	-7.44*	i	11.1	i	i	i	i	i
COc1cc2cc3c(N)c(C(=O)Nc4sc(C)c(C)c4C#N)sc3nc2cc1OC	i	i	-6.22*	i	-16.0	i	74.2%*	i	i	i
Cc1cc(CNC(=O)COC(=O)Cn2[nH]c(=O)c3ccccc3c2=O)cc(C)c1O	i	i	i	i	.	i	.	.	.	.
O=C(CCN(NC(=O)c1ccccc1)C1=NS(=O)(=O)c2ccccc21)NC1CCCCC1	i	i	i	i	4.6	i	.	.	.	.
Cc1c(O)c(CN2CCCC2)cc2c1oc(=O)c1ccccc12	i	i	i	i	-12.7	i	.	.	.	.
CC(=O)c1ccc(NC(=O)Nc2ccncc2)cc1	i	i	-6.75*	i	15.3	i	81.7%*	i	i	i
SMILES	RGS4 inh	RGS4 act	MrgX1 antag	MrgX1 ag	PHOSPHO1 inh	MrgX1 PAM	MrgX1 antag conf	HEK293 Ca flux	HEK293 Ca counter	HEK293 Ca cntr2
CCN1CCN(C(=O)/C(C#N)=C/c2ccc(OC(F)F)cc2)CC1	i	i	i	i	-7.1	i	.	.	.	.
CC(NC(=S)NCc1ccccc1)C12CC3CC(CC(C3)C1)C2 (stereo not drawn)	i	i	i	i	34.9	i	.	.	.	.
CN(C)c1ccnc(NCc2ccccc2)c1C#N	i	i	i	i	22.6	i	.	.	.	.
CCN(CC(=O)Nc1c(F)cccc1F)C(=O)C1CCN(c2ncnc3sc(C)c(C)c23)CC1	i	i	-8.2*	i	.	i	i	i	i	i
O=C1CCN(Cc2ccc(O)cc2)CCN1CCO	i	i	i	i	-13.0	i	.	.	.	.
COc1ccccc1NC(=O)c1oc2ccccc2c1NC(=O)c1ccco1	i	i	-5.17*	i	31.7	i	77.1%*	i	i	i
COc1ccc(NC(=O)CN(C)C(=O)Cc2c(C)nc3ccccc3c2C)cc1	i	i	i	i	.	i	.	.	.	.
CC(C)NC(=O)c1sc2nc(-c3cccs3)cc(-c3cccs3)c2c1N	i	i	-9*	i	2.6	i	i	i	i	i

Compound activity deposited in PubChem BioAssay by several laboratories.
